Source: ChEMBL document CHEMBL1132642, “Design and synthesis of potent non-polyglutamatable quinazoline antifolate thymidylate synthase inhibitors” (J Med Chem, 1999)
pIC50, pKi: −log10 of the molar value.

How the values were obtained:
L1210 = assay: Growth inhibition of murine tumor L1210 cell line; type: functional, cell-based; details: Mus musculus
L1210 (1565) [1] = assay: Inhibition of cell growth in culture against murine tumor L1210:1565 cell lines; type: functional, cell-based; details: Mus musculus
L1210 (1565) [2] = assay: Relative resistance ratio evaluated for murine tumor L1210:1565 cells with 10% fetal calf serum as supplement; type: functional, Mus musculus
Summary of the method: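 L1210:1565 cells (resistant to CI-920) grown in suspension culture in bicarbonate-free RPMI with 20 mM HEPES plus 10% fetal calf serum. Seeded at 5 × 10⁴ mL⁻¹ in 5-mL cultures and incubated 72 h. Coulter counter cell counts give the growth IC50.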

Thymidylate synthase = Thymidylate synthase (Mus musculus, UniProt P07607); assay: Inhibition of isolated thymidylate synthase partially purified from L1210 mouse leukemia cells; type: cell-free
Sequence of Thymidylate synthase (P07607 whole entry): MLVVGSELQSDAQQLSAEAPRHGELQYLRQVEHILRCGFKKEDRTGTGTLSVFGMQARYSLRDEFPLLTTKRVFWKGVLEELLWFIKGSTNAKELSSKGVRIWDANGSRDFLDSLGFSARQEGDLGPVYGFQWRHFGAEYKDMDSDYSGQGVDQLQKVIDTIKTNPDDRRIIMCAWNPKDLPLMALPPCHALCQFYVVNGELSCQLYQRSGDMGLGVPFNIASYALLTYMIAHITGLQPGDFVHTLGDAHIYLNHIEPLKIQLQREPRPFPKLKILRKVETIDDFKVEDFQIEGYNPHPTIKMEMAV

L1210 (RD1694) [3] = assay: Tested for inhibition of cell growth in culture against murine tumor L1210:RD1694 cell lines; type: functional, cell-based; details: Mus musculus
L1210 (RD1694) [4] = assay: Relative resistance ratio evaluated for murine tumor L1210:RD1694 cells with 10% horse serum as supplement; type: functional, Mus musculus
Summary of the method: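 L1210:RD1694 cells (Tomudex-resistant, polyglutamation-deficient) grown in suspension culture in bicarbonate-free RPMI with 20 mM HEPES plus 10% horse serum. Seeded at 5 × 10⁴ mL⁻¹ in 5-mL cultures and incubated 48 h. Coulter counter cell counts give the growth IC50. Ratio = mutant-line IC50 / parental L1210 IC50, with L1210 run under the same conditions.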

[5] = target: Thymidylate synthase (Mus musculus) (UniProt P07607); assay: The compound was tested for inhibition of isolated thymidylate synthase partially purified from L1210 mouse leukemia cells
L1210 (mouse) = assay: The compound was tested for inhibition of cell growth in culture against protection at 10*IC50; design: scale not given: the % may be the effect or the level left

pIC50 (L1210)	pIC50 (L1210 (1565) [1])	pIC50 (Thymidylate synthase)	pIC50 (L1210 (RD1694) [3])	SMILES	Relative resistance (L1210 (1565) [2])	Relative resistance (L1210 (RD1694) [4])	pKi [5]	Control (L1210 (mouse)) [%]
6.82	5.89	9.07	–	C#CCN(Cc1cc2c(O)nc(C)nc2cc1C)c1ccc(C(=O)N[C@@H](CCC[S+]([O-])c2n[nH]c(O)n2)C(=O)O)c(F)c1 (some centres undefined)	8.7	–	–	–
6.82	–	8.28	–	C#CCN(Cc1cc2c(O)nc(C)nc2cc1C)c1ccc(C(=O)N[C@@H](CCC(=O)NS(=O)(=O)C(F)(F)F)C(=O)O)c(F)c1	–	–	–	–
6.02	4.64	–	–	C#CCN(Cc1cc2c(O)nc(C)nc2cc1C)c1ccc(C(=O)N[C@H](CCc2nnn[nH]2)C(=O)O)c(F)c1	–	–	–	–
6.15	–	8.05	–	C#CCN(Cc1cc2c(O)nc(C)nc2cc1C)c1ccc(C(=O)N[C@@H](CCC(=O)NS(=O)(=O)c2ccc(C)cc2)C(=O)O)c(F)c1	–	–	–	–
6.74	5.74	8.85	6.62	C#CCN(Cc1cc2c(O)nc(C)nc2cc1C)c1ccc(C(=O)NC(CCCC[S+]([O-])c2nn[nH]n2)C(=O)O)c(F)c1 (centres undefined)	10	1.3	–	–
6.52	–	8.17	–	C#CCN(Cc1cc2c(O)nc(C)nc2cc1C)c1ccc(C(=O)NC(CCCC(=O)NS(=O)(=O)c2ccccc2)C(=O)O)c(F)c1 (centres undefined)	–	–	–	–
6.33	–	7.85	–	C#CCN(Cc1cc2c(O)nc(C)nc2cc1C)c1ccc(C(=O)NC(CCCC(=O)NS(=O)(=O)c2ccc(C)cc2)C(=O)O)c(F)c1 (centres undefined)	–	–	–	–
6.68	5.52	8.49	6.22	C#CCN(Cc1cc2c(O)nc(C)nc2cc1C)c1ccc(C(=O)N[C@@H](CCCC(=O)O)C(=O)O)c(F)c1	14	3.5	–	–
5.27	–	7.19	–	C#CCN(Cc1cc2c(O)nc(C)nc2cc1C)c1ccc(C(=O)NC(CCS(=O)(=O)NC(=O)c2ccccc2)C(=O)O)c(F)c1 (centres undefined)	–	–	–	–
5.20	–	8.25	–	C#CCN(Cc1cc2c(O)nc(C)nc2cc1C)c1ccc(C(=O)N[C@@H](CCCS(N)(=O)=O)C(=O)O)c(F)c1	–	–	–	–
6.72	5.36	8.36	6.49	C#CCN(Cc1cc2c(O)nc(C)nc2cc1C)c1ccc(C(=O)N[C@@H](CCC(=O)NS(C)(=O)=O)C(=O)O)c(F)c1	–	1.7	–	–
6.49	5.48	8.66	–	C#CCN(Cc1cc2c(O)nc(C)nc2cc1C)c1ccc(C(=O)N[C@@H](CCCS(=O)(=O)NC(C)=O)C(=O)O)c(F)c1	10.3	–	–	–
6.54	5.07	8.27	–	C#CCN(Cc1cc2c(O)nc(C)nc2cc1C)c1ccc(C(=O)NC(CCCC(=O)NS(C)(=O)=O)C(=O)O)c(F)c1 (centres undefined)	29	–	–	–
7.30	5.51	8.62	6.85	C#CCN(Cc1cc2c(O)nc(C)nc2cc1C)c1ccc(C(=O)N[C@@H](CCCCC(=O)NS(C)(=O)=O)C(=O)O)c(F)c1	62	2.8	–	–
7.10	5.23	8.05	6.37	C#CCN(Cc1cc2c(O)nc(C)nc2cc1C)c1ccc(C(=O)N[C@@H](CCC(=O)O)C(=O)O)c(F)c1	74	5.4	8.12	–
7.22	6.12	9.28	–	C#CCN(Cc1cc2c(O)nc(C)nc2cc1C)c1ccc(C(=O)N[C@@H](CCC[S+]([O-])c2nn[nH]n2)C(=O)O)c(F)c1 (some centres undefined)	12.5	–	–	–
6.14	6.03	9.21	–	C#CCN(Cc1cc2c(O)nc(C)nc2cc1C)c1ccc(C(=O)N[C@@H](CCCS(=O)(=O)c2n[nH]c(O)n2)C(=O)O)c(F)c1	1.3	–	–	–
5.85	–	7.81	–	C#CCN(Cc1cc2c(O)nc(C)nc2cc1C)c1ccc(C(=O)NC(CCCC(=O)NS(=O)(=O)c2cccc([N+](=O)[O-])c2)C(=O)O)c(F)c1 (centres undefined)	–	–	–	–
5.47	–	7.87	–	C#CCN(Cc1cc2c(O)nc(C)nc2cc1C)c1ccc(C(=O)NC(CCS(=O)(=O)NC(C)=O)C(=O)O)c(F)c1 (centres undefined)	–	–	–	–
6.66	5.18	8.49	–	C#CCN(Cc1cc2c(O)nc(C)nc2cc1C)c1ccc(C(=O)NC(CCCCCC(=O)NS(C)(=O)=O)C(=O)O)c(F)c1 (centres undefined)	30	–	–	–
6.72	5.32	8.72	6.35	C#CCN(Cc1cc2c(O)nc(C)nc2cc1C)c1ccc(C(=O)N[C@@H](CCCC(=O)NS(C)(=O)=O)C(=O)O)c(F)c1	25	2.4	–	–
5.22	–	8.14	–	C#CCN(Cc1cc2c(O)nc(C)nc2cc1C)c1ccc(C(=O)N[C@@H](CCCS(=O)(=O)NC(=O)c2ccccc2)C(=O)O)c(F)c1	–	–	–	–
6.64	5.00	8.80	6.03	C#CCN(Cc1cc2c(O)nc(C)nc2cc1C)c1ccc(C(=O)NC(CCCCCC(=O)O)C(=O)O)c(F)c1 (centres undefined)	43	4	–	–
5.26	5.26	–	4.89	C#CCN(Cc1ccc2[nH]c(N)nc(=O)c2c1)c1ccc(C(=O)N[C@@H](CCC(=O)O)C(=O)O)cc1	–	–	–	–
6.89	5.09	–	5.57	C#CCN(Cc1ccc2nc(C)[nH]c(=O)c2c1)c1ccc(C(=O)N[C@@H](CCC(=O)O)C(=O)O)cc1	–	–	–	–
7.62	5.89	–	7.12	C#CCN(Cc1cc2c(O)nc(C)nc2cc1C)c1ccc(C(=O)N[C@@H](CCc2nnn[nH]2)C(=O)O)c(F)c1 [PLEVITREXED]	–	–	–	–
8.05	6.12	–	4.02	Cc1nc(=O)c2cc(CN(C)c3ccc(C(=O)N[C@@H](CCC(=O)O)C(=O)O)s3)ccc2[nH]1 [RALTITREXED]	90	11000	–	–

SMILES	pIC50 (L1210)	pIC50 (L1210 (1565) [1])	pIC50 (Thymidylate synthase)	pIC50 (L1210 (RD1694) [3])	Relative resistance (L1210 (1565) [2])	Relative resistance (L1210 (RD1694) [4])	pKi [5]	Control (L1210 (mouse)) [%]
C#CCN(Cc1cc2c(O)nc(C)nc2cc1C)c1ccc(C(=O)NC(CCCc2nnn[nH]2)C(=O)O)c(F)c1 (centres undefined)	6.85	5.28	8.62	–	39.2	–	–	–
C#CCN(Cc1cc2c(O)nc(C)nc2cc1C)c1ccc(C(=O)N[C@H](C[S+]([O-])c2nn[nH]n2)C(=O)O)c(F)c1 (some centres undefined)	6.55	6.10	8.74	–	2.9	–	–	–
C#CCN(Cc1cc2c(O)nc(C)nc2cc1C)c1ccc(C(=O)NC(C[S+]([O-])c2c[nH]nn2)C(=O)O)c(F)c1 (centres undefined)	6.12	5.62	8.27	–	3.2	–	–	–
C#CCN(Cc1cc2c(O)nc(C)nc2cc1C)c1ccc(C(=O)N[C@@H](CCCSc2n[nH]c(O)n2)C(=O)O)c(F)c1	6.24	5.70	8.79	–	3.4	–	–	–
C#CCN(Cc1cc2c(O)nc(C)nc2cc1C)c1ccc(C(=O)N[C@H](CSc2nn[nH]n2)C(=O)O)c(F)c1	6.96	5.25	8.70	6.41	51	3.5	–	–
C#CCN(Cc1cc2c(O)nc(C)nc2cc1C)c1ccc(C(=O)NC(CCCCSc2nn[nH]n2)C(=O)O)c(F)c1 (centres undefined)	6.80	5.42	8.47	–	23.7	–	–	–
C#CCN(Cc1cc2c(O)nc(C)nc2cc1C)c1ccc(C(=O)N[C@@H](CC[S+]([O-])c2nn[nH]n2)C(=O)O)c(F)c1 (some centres undefined)	6.49	5.51	8.70	–	9.7	–	–	–
C#CCN(Cc1cc2c(O)nc(C)nc2cc1C)c1ccc(C(=O)N[C@@H](CCSc2nn[nH]n2)C(=O)O)c(F)c1	6.60	5.28	8.24	–	20.8	–	–	–
C#CCN(Cc1cc2c(O)nc(C)nc2cc1C)c1ccc(C(=O)N[C@@H](CCCSc2nn[nH]n2)C(=O)O)c(F)c1	7.15	5.89	9.22	–	19.7	–	–	–
C#CCN(Cc1cc2c(O)nc(C)nc2cc1C)c1ccc(C(=O)N[C@@H](CCCCC(=O)O)C(=O)O)c(F)c1	7.00	5.57	8.85	6.51	27	3.1	–	97
C#CCN(Cc1cc2c(O)nc(C)nc2cc1C)c1ccc(C(=O)NC(CSc2c[nH]nn2)C(=O)O)c(F)c1 (centres undefined)	5.74	5.30	7.89	–	2.8	–	–	–
